Screening data from PubChem BioAssay.
In the library only some 27% were active in any assay of this set; here they are far more common.
CYP2C9 inh = inhibitors of human CYP2C9; P11712; CYP2C9 Supersomes, luciferin-H conversion, luminescence; inhibition, % at 5 µM; actives 20% (n = 96,000);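 active = blocking of liver enzyme CYP2C9 beyond about 50% at 5 µM, limit read from the data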
Rev-RRE block = disrupts HIV-1 Rev binding to RRE RNA; P05866; Rev peptide-RRE RNA binding, FRET; inhibition, % at 8 µM; actives 0.79% (n = 97,000);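 active = inhibition above the screen-wide mean plus 3 SD, cut at about 35% in these data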
Target sequence (P05866 whole entry, looked up): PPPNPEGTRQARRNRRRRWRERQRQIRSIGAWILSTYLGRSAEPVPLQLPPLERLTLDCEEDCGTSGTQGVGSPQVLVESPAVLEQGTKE
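assay system = Cy5-tagged RRE RNA duplex with fluorescein-tagged Rev peptide | incubation = 5 + 15 min at 25 °C | also added = labelled Rev peptide | measure = % inhibition of FRET ratio versus controls | benchmarks = DMSO wells as 0% and neomycin B wells as 100% inhibition | measured by = FRET fluorescence readout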
Cav32 inh = human Cav3.2 channel inhibition, primary screen; actives 4% (n = 100,000); B-score at 10 µM; Cav3.2-expressing cells, Fluo-4 calcium fluorescence FDSS; active compounds read low; O95180; AID 449739;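 active = single-dose well whose peak fluorescence ratio is a statistical outlier from its plate by either plate-standardised score or position-corrected B-score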
CYP2C19 inh = inhibitors of human CYP2C19 | actives 21% (n = 96,000) | CYP2C19 Supersomes, luciferin-H EGE luminescence, 30 min | AID 778 | P33261 | inhibition, % at 5 µM;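 active = CYP2C19 inhibition above a set limit at 5 µM in the primary screen, cut at about 50% in these data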
Target sequence (P33261 whole entry, looked up): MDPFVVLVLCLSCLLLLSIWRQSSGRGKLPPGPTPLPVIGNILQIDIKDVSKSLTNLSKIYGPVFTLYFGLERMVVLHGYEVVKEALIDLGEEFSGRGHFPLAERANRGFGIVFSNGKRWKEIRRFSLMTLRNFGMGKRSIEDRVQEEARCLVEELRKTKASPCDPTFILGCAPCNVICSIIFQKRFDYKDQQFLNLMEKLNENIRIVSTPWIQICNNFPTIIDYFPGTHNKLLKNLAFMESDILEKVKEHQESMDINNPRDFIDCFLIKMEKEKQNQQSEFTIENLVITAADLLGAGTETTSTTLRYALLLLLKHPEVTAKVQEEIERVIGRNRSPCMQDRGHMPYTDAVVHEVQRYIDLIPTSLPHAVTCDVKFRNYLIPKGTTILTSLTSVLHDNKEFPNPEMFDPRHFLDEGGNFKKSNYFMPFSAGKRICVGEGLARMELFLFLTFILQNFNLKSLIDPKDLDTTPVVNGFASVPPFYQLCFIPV
CYP2C19 activ = cytochrome P450 2C19 (human) activation; activation factor at 5 µM; recombinant CYP2C19, luciferin-H EGE luminescence; active compounds read high; 0 = fully inhibited enzyme, 1 = untreated enzyme; P33261; 96,000 tested, under 10 active;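 active = activation factor of at least 2 at 5 µM in the primary screen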
CYP2C9 activ = activators of human CYP2C9. activation factor at 5 µM. actives 1.4% (n = 96,000). recombinant CYP2C9, luciferin-H conversion, luminescence; active compounds read high; factor 1 = untreated enzyme, 0 = blocked;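 active = activation factor of 2 or more for CYP2C9 at a 5 µM dose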
Hits are given with their value; – = inactive; · = not tested or not shown; [ ] = dose if it differs, or a comment.

SMILES	CYP2C9 inh	Rev-RRE block	Cav32 inh	CYP2C19 inh	CYP2C19 activ	CYP2C9 activ
CC1=C(C(=O)N(C)C)C(c2cccc(Cl)c2)NC(=O)N1 (configuration not stated)	–	·	–	–	–	–
O=C(/C=C/C=C/c1ccccc1)CC1(O)C(=O)N(CCc2ccccc2)c2ccccc21 (configuration not stated)	–	–	·	–	–	–
CCOC1(OCC)N=C(N)C2(C#N)C(c3ccc(NC(C)=O)cc3)C12C#N (configuration not stated)	87.7	–	–	–	–	–
CCn1c(=O)n(CC)c2cc(S(=O)(=O)N3CCc4ccccc43)ccc21	95	–	–	96	–	–
CCCCN(C)CCCNC(=O)CC1Oc2ccccc2NC1=O (configuration not stated)	–	–	–	–	–	–
COc1ccc(OC(C)C(=O)N2CCOCC2)cc1 (configuration not stated)	–	–	–	–	–	–
O=C(c1ccc2c(c1)OCO2)N1CCN(c2ccccc2)CC1	–	–	–	88	–	–
c1ccc(Nc2ncnc3sc4c(c23)CCC4)cc1	–	–	–	76	–	–
CCCn1cnc2c(c1=O)c1nc3ccccc3nc1n2Cc1ccccc1OC	–	–	–	–	–	–
CCCCN(CCCC)S(=O)(=O)c1ccc(C(=O)Nc2nnc(COC)o2)cc1	–	–	–	–	–	–
COc1ccc(S(=O)(=O)N2CCN(C(=O)c3c(-c4ccccc4)noc3C)CC2)cc1	–	–	–	–	–	–
O=S(=O)(c1cccs1)N1CN(Cc2ccc(F)cc2)c2nc3ccccc3nc21	70.5	–	–	–	–	–
CCn1nccc1C(=O)Nc1ccc(Cl)cn1	–	–	–	59	–	–
Cc1c(C(=O)N(C)C)sc(NC(=O)c2cccc([N+](=O)[O-])c2)c1C#N	–	–	–	–	–	–
O=C(CSCc1cccc(CSCC(=O)Nc2ccccc2)n1)Nc1ccccc1	65	–	-6.8	53	–	–
Cc1noc(C)c1CSCC(=O)N1CCN(c2ccc(F)cc2)CC1	–	–	–	62.7	–	–
CCOc1cccc(C(=O)Nc2ccc(N(CC)CC)cc2)c1	–	·	·	–	–	–
CC1CC(C)CN(CC(C)(C)NS(=O)(=O)c2ccccc2)C1 (configuration not stated)	–	–	–	79	–	–
C=CCn1c(Cc2c[nH]c3ccccc23)nnc1SCC(=O)NCc1ccccc1	–	–	–	–	–	–
O=C(N/N=C\c1ccc(COc2ccc([N+](=O)[O-])cc2)o1)c1ccc(Cl)cc1	–	–	–	–	–	–
N#Cc1c(-c2ccco2)cc(C2CC2)nc1N	–	–	–	63	–	–
CCn1c(COc2ccccc2C)nnc1SCC(=O)N1CCN(c2ccccc2)CC1	–	–	–	–	–	–
Cc1ccc(/C=N\NC(=O)c2cc(OCC(F)(F)F)ccc2OCC(F)(F)F)cc1	–	–	–	–	–	–
CC(C)C(NC(=O)COc1ccc2ccccc2c1)C(=O)N/N=C/C=C/c1ccccc1 (configuration not stated)	–	–	–	–	–	–
Brc1ccc(CN2CCSCC2)cc1	–	–	–	59	–	–
SMILES	CYP2C9 inh	Rev-RRE block	Cav32 inh	CYP2C19 inh	CYP2C19 activ	CYP2C9 activ
CC(C)CSc1ncc(-c2cccc(C(F)(F)F)c2)cn1	–	–	–	–	–	–
CCOc1ccc(NC(=O)CCN2CCCCC2)cc1	–	–	–	–	–	–
O=C(Nc1cccnc1)C1CCCN(S(=O)(=O)c2cccc3nsnc23)C1 (configuration not stated)	70	–	–	69	–	–
CN(C)C(=O)Cn1nc(-c2ccccc2)c2ccccc2c1=O	–	–	–	–	–	–
Cc1ccc2c(c1)nnn2C1CCN(CC(=O)Nc2ccccc2N2CCOCC2)CC1	74.7	–	–	71.2	–	–
O=C(c1ccc(Br)o1)N1CCN(c2ncccn2)CC1	–	–	–	–	–	–
O=C1c2ccccc2C(O)N1Cc1ccc2c(c1)OCO2 (configuration not stated)	–	–	–	83	–	–
CCN(CC)C(=O)C1CC(=O)N(c2ccc(F)c(Cl)c2)C1 (configuration not stated)	–	–	–	–	–	–
O=C(Nc1ccon1)c1cccc(S(=O)(=O)N2CCCC2)c1	–	–	–	–	–	–
CC(=O)c1ccc(NC(=O)CN2C(=O)COc3ccc(Cl)cc32)cc1	–	–	–	75	–	–
Cc1nn(CCc2n[nH]c(=S)n2-c2cccc(Cl)c2)c(C)c1[N+](=O)[O-]	–	–	–	57	–	–
COc1ccc2[nH]c(=O)c(CN(Cc3cccnc3)C(=O)Nc3ccccc3)cc2c1	88	·	–	88	–	–
COc1cccc(NS(=O)(=O)c2ccc(S(=O)(=O)N3CCOCC3)cc2)c1	66.9	–	–	93.1	–	–
CCn1c2ccccc2c2cc(NC(=O)CSc3nnc(-c4cccc(OC)c4)n3N)ccc21	–	–	–	–	–	–
O=c1c2ccccc2nnn1Cc1ccccn1	–	–	–	–	–	–
CCOc1ccc(C(Nc2ccc(C)cc2)P2(=O)OCCC(C)O2)cc1 (configuration not stated)	57.7	–	–	54.2	–	–
CC1Cc2ccccc2N1C(=O)CSc1nnc2c(n1)[nH]c1ccc(F)cc12 (configuration not stated)	·	–	-5.9	·	·	·
Cc1cc2c(cc(C(=O)OCC(=O)NCc3cccs3)n2C(C)C)o1	65	–	–	50	–	–
CN1C(=O)C(O)(CC(=O)c2ccc(F)cc2)c2cc(Br)ccc21 (configuration not stated)	–	·	–	79	–	–
O=C(CSc1nc2ccccc2o1)Nc1nc2ccccc2s1	–	–	–	–	–	–
CC(=NCCCn1ccnc1)c1c(O)n(Cc2ccccc2)c(=O)[nH]c1=O	78	–	–	–	–	–
c1csc(-c2nn3c(Cn4nnc5ccccc54)nnc3s2)c1	–	–	–	–	–	–
CCOC(=O)C1CCN(C(=O)c2cn(-c3ccccc3)nc2-c2cccnc2)CC1	–	–	·	–	–	–
CCCCOc1ccc(S(=O)(=O)N2CCCCCC2)cc1	94	–	–	93	–	–
C=CCOC(=O)C1=C(C)N=C2SCCC(=O)N2C1c1cccs1 (configuration not stated)	–	–	–	–	–	–
SMILES	CYP2C9 inh	Rev-RRE block	Cav32 inh	CYP2C19 inh	CYP2C19 activ	CYP2C9 activ
Cc1c(Cc2ccccc2)c(=O)oc2c(C)c(OCc3nn[nH]n3)ccc12	81	–	–	–	–	–
COc1ccc(C(=O)OCC(=O)Nc2ccc(OC(F)F)cc2)c(OC)c1	–	–	–	–	–	–
CCNC(=S)NNC(=O)c1cc(CC(C)C)nc2ccccc12	64	–	–	–	–	–
COC(=O)c1cc(NCc2ccc3c(c2)OCO3)ccc1N1CCOCC1	52	–	–	77	–	–
Nc1ccc(Sc2cnn(-c3ccccc3)c(=O)c2Cl)cc1	91	–	–	99	–	–
O=C(CSc1ccc(Cl)cc1Cl)N1CCC(c2nc3ccccc3s2)CC1	58	–	–	55	–	–
